In ChEMBL document CHEMBL2029225, “Synthesis of marine-derived 3-alkylpyridinium alkaloids with potent antiprotozoal activity” (ACS Med Chem Lett, 2011):
Activity calls are given as the source filed them. The rule behind the calls is not given here.

Assays:
[1] = test system: Trypanosoma brucei brucei; test: Antitrypanosomal activity against bloodstream form of Trypanosoma brucei brucei 427 (BS221) after 72 hrs by alamar blue assay; format: functional, organism-based
[2] = test system: Trypanosoma brucei brucei; test: Antitrypanosomal activity against TbAt1-deficient bloodstraem form of Trypanosoma brucei brucei 427 (BS221) after 72 hrs by alamar blue assay; format: functional, organism-based
[3] = test system: Trypanosoma brucei brucei; test: Antitrypanosomal activity against TbAt1-deficient bloodstraem form Trypanosoma brucei brucei B48 after 72 hrs by alamar blue assay; format: functional, organism-based; details: B48, 72 h
Leishmania major = test: Antileishmanial activity against promastigotes of Leishmania major Friedlin after 72 hrs by alamar blue assay; format: functional, organism-based
Leishmania mexicana = test: Antileishmanial activity against amastigotes of Leishmania mexicana MNYC/BZ/62/M379 after 72 hrs by alamar blue assay; format: functional, organism-based; details: MNYC/BZ/62/M379, 72 h
Plasmodium falciparum = test: Antiplasmodial activity against Plasmodium falciparum 3D7 assessed as inhibition of [3H]hypoxanthine incorporation after 18 hrs by liquid scintillation counting; format: functional, organism-based
HEK-293T = test: Cytotoxicity against human HEK293T cells after 72 hrs by alamar blue assay; format: cell-based
[4] = Selectivity ratio of EC50 for human HEK293 cells to EC50 for Plasmodium falciparum 3D7; format: ADME, cell-based; details: read-out: Ratio EC50
[5] = test system: Trypanosoma brucei brucei; test: Antitrypanosomal activity against bloodstream form of Trypanosoma brucei brucei 427 (BS221) assessed as increased propidium iodide uptake at 50 to 100 uM after 30 mins by real-time cell lysis assay; format: functional, organism-based
Summary of the method: (§1)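 Real-time lysis assay with bloodstream-form T. brucei: propidium iodide in the medium fluoresces only on binding DNA/RNA in membrane-compromised cells. Fluorescence was followed for up to 8 h across a range of concentrations. The read-out was the time to reach 80% lysis versus concentration.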

[6] = test system: Trypanosoma brucei brucei; test: Antitrypanosomal activity against bloodstream form of Trypanosoma brucei brucei 427 (BS221) assessed as increased propidium iodide uptake at 10 to 50 times EC50 after by real-time cell lysis assay; format: functional, organism-based; summary of the method: as §1
[7] = test system: Trypanosoma brucei brucei; test: Antitrypanosomal activity against Trypanosoma brucei brucei 427 at 1 uM after 48 hrs by hemocytometry; format: functional, organism-based
Summary of the method: (§2)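 Reversibility test: bloodstream-form T. brucei cultures seeded at 2 × 10⁴ cells, compound added at t = 0 h. Compound was washed out after 24 h or 48 h, or left in. Growth was monitored over 72 h against drug-free controls.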

[8] = test system: Trypanosoma brucei brucei; test: Antitrypanosomal activity against Trypanosoma brucei brucei 427 at 0.1 uM after 72 hrs by hemocytometry; format: functional, organism-based; summary of the method: as §2
[9] = Selectivity ratio of EC50 for human HEK293 cells to EC50 for bloodstream form of Trypanosoma brucei brucei 427 (BS221); format: ADME, cell-based; details: read-out: Ratio EC50
[10] = Selectivity ratio of EC50 for human HEK293 cells to EC50 for TbAt1-deficient bloodstraem form of Trypanosoma brucei brucei 427 (BS221); format: ADME, cell-based; details: read-out: Ratio EC50
[11] = test system: Trypanosoma brucei brucei; test: Antitrypanosomal activity against bloodstream form of Trypanosoma brucei brucei 427 (BS221) assessed as increased propidium iodide uptake at >/=100 times EC50 after 8 hrs by real-time cell lysis assay; format: functional, organism-based; summary of the method: as §1
[12] = test system: Trypanosoma brucei brucei; test: Antitrypanosomal activity against bloodstream form of Trypanosoma brucei brucei s427 assessed as increase in propidium iodide uptake at 0.3 to 1 uM up to 48 hrs by flow cytometry; format: functional, organism-based
Summary of the method: (§3)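 Bloodstream-form T. brucei cultures were exposed to compound for up to 48 h, with duplicate samples taken at 24 and 48 h. Lysis sample: PI added directly for 10 min. DNA-content sample: fixed in 70% methanol or permeabilized with digitonin, RNase-treated, then PI-stained. 10000 cells were counted per panel by flow cytometry, and the experiment was run three times.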

[13] = test system: Trypanosoma brucei brucei; test: Antitrypanosomal activity against bloodstream form of Trypanosoma brucei brucei s427 assessed as DNA fragmentation at 0.3 to 1 uM up to 48 hrs by flow cytometry; format: functional, organism-based; summary of the method: as §3
[14] = test system: Trypanosoma brucei brucei; test: Antitrypanosomal activity against digitonin permeabilized bloodstream form of Trypanosoma brucei brucei s427 assessed as DNA fragmentation at 0.3 to 1 uM up to 48 hrs by flow cytometry; format: functional, organism-based; summary of the method: as §3
[15] = test system: Trypanosoma brucei brucei; test: Antitrypanosomal activity against digitonin permeabilized bloodstream form of Trypanosoma brucei brucei s427 assessed as increase in propidium iodide uptake at 0.3 to 1 uM up to 48 hrs by flow cytometry; format: functional, organism-based; summary of the method: as §3
[16] = test system: Trypanosoma brucei brucei; test: Antitrypanosomal activity against digitonin permeabilized bloodstream form of Trypanosoma brucei brucei s427 assessed as decrease in 2C/4C DNA content by DAPI staining-based fluorescent microscopy; format: functional, organism-based
[17] = test system: Trypanosoma brucei brucei; test: Antitrypanosomal activity against Trypanosoma brucei brucei 427 at 10 uM after 24 hrs by hemocytometry; format: functional, organism-based; summary of the method: as §2
[18] = test system: Trypanosoma brucei brucei; test: Antitrypanosomal activity against bloodstream form of Trypanosoma brucei brucei s427 assessed as cell cylce arrest at 0.3 uM after 24 hrs by flow cytometry; format: functional, organism-based; summary of the method: as §3
[19] = test system: Trypanosoma brucei brucei; test: Antitrypanosomal activity against bloodstream form of Trypanosoma brucei brucei s427 assessed as increase in propidium iodide uptake at 0.3 uM after 48 hrs by flow cytometry; format: functional, organism-based; summary of the method: as §3
[20] = test system: Trypanosoma brucei brucei; test: Antitrypanosomal activity against bloodstream form of Trypanosoma brucei brucei s427 assessed as DNA fragmentation at 0.3 uM after 48 hrs by flow cytometry; format: functional, organism-based; summary of the method: as §3
[21] = test system: Trypanosoma brucei brucei; test: Antitrypanosomal activity against digitonin permeabilized bloodstream form of Trypanosoma brucei brucei s427 assessed as increase in propidium iodide uptake at 1 uM at 24 hrs by flow cytometry; format: functional, organism-based; summary of the method: as §3
[22] = test system: Trypanosoma brucei brucei; test: Antitrypanosomal activity against digitonin permeabilized bloodstream form of Trypanosoma brucei brucei s427 assessed as DNA fragmentation at 1 uM at 24 hrs by flow cytometry; format: functional, organism-based; summary of the method: as §3
[23] = test system: Trypanosoma brucei brucei; test: Antitrypanosomal activity against Trypanosoma brucei brucei 427 at 1 uM after 24 hrs by hemocytometry; format: functional, organism-based; summary of the method: as §2
[24] = test system: Trypanosoma brucei brucei; test: Antitrypanosomal activity against bloodstream form of Trypanosoma brucei brucei 427 (BS221) assessed as increased propidium iodide uptake at 780 nM after 3 hrs by real-time cell lysis assay; format: functional, organism-based; summary of the method: as §1
[25] = Selectivity ratio of EC50 for human HEK293 cells to EC50 for Leishmania major Friedlin; format: ADME, cell-based; details: read-out: Ratio EC50
[26] = Selectivity ratio of EC50 for human HEK293 cells to EC50 for Leishmania mexicana MNYC/BZ/62/M379; format: ADME, cell-based; details: read-out: Ratio EC50

SMILES	EC50 [1] [nM]	EC50 [2] [nM]	EC50 [3] [nM]	EC50 (Leishmania major) [nM]	EC50 (Leishmania mexicana) [nM]	EC50 (Plasmodium falciparum) [nM]	EC50 (HEK-293T) [nM]	Activity [5]	Activity [11]	further results
OCCCCCCCCCCCCCc1ccc[n+](CCCCCCCCCCCCCc2ccc[n+](CCCCCCCCCCCCCc3cccnc3)c2)c1	220	270	250	850	190	68	16000	Active		selectivity ratio [4]: 237; Activity [6]: Active
COc1ccc(C[n+]2cccc(CCCCCCCCCCCCCO)c2)cc1	49	84	62	320	650	240	21000	Active	Active	Activity [7]: Active; Activity [8]: inactive; selectivity ratio [9]: 437; selectivity ratio [10]: 437; Activity [12]: inactive; Activity [13]: inactive; Activity [14]: inactive; Activity [15]: inactive; Activity [16]: inactive; Activity [17]: Active
CCCC[n+]1cccc(CCCCCCCCCCCCCI)c1	14	63	34	360	290	310	26000	Active	Active	Activity [8]: inactive; selectivity ratio [9]: > 1000; selectivity ratio [10]: > 1000; Activity [18]: inactive; Activity [19]: Active; Activity [20]: Active; Activity [21]: Active; Activity [22]: inactive; Activity [16]: inactive; Activity [17]: Active; Activity [23]: Active
N=C(N)c1ccc(OCCCCCOc2ccc(C(=N)N)cc2)cc1 [PENTAMIDINE]	1.4	3.2	66	4300	8800					
OCCCCCCCCCCCCCc1cccnc1	16000	34000	35000	> 50000	> 50000	7500	204000			
OCCCCCCCCCCCCCc1ccc[n+](CCCCCCCCCCCCCc2cccnc2)c1	400	620	300	1600	340	140	25000	Active		Activity [24]: Active
COc1ccc(C[n+]2cccc(CCCCCCCCCCCCCI)c2)cc1	190	480	200	1000	400	220	41000	Active	Active	
N=C(N)c1ccc(/N=N/Nc2ccc(C(=N)N)cc2)cc1 [DIMINAZEN ACETURATE]	260	7900			24000					
C[n+]1cccc(CCCCCCCCCCCCCO)c1	2300	2300	2700	2700	4800	1500	183000	Active		
OCCCCCCCCCCCCCc1ccc[n+](CCCCCCCCCCCCCc2ccc[n+](CCCCCCCCCCCCCc3ccc[n+](CCCCCCCCCCCCCc4cccnc4)c3)c2)c1	310	410	330	1100	230	160	11000	Active		Activity [6]: Active
CCCC[n+]1cccc(CCCCCCCCCCCCCO)c1	160	260	200	330	1700	510	48000	Active	Active	selectivity ratio [9]: 299; selectivity ratio [10]: 299; selectivity ratio [25]: 145; selectivity ratio [26]: 145; Activity [12]: inactive; Activity [13]: inactive; Activity [14]: inactive; Activity [15]: inactive; Activity [16]: inactive; Activity [17]: Active
C[n+]1cccc(CCCCCCCCCCCCCI)c1	86	180	110	310	280	260	47000	Active	Active	selectivity ratio [9]: 540; selectivity ratio [10]: 540; selectivity ratio [25]: 149; selectivity ratio [26]: 149; Activity [12]: inactive; Activity [13]: inactive; Activity [14]: inactive; Activity [15]: inactive; Activity [16]: inactive; Activity [17]: Active
c1cc2c[n+](c1)CCCCCCCCCCCCCc1ccc[n+](c1)CCCCCCCCCCCCCc1ccc[n+](c1)CCCCCCCCCCCCC2 [VISCOSAMINE]	410	490	280	720	810	53	26000	Active		selectivity ratio [4]: 493; Activity [6]: Active
CCN(CC)CCCC(C)Nc1ccnc2cc(Cl)ccc12 (stereo not given) [CHLOROQUINE]						0.67				
NCCS[As](SCCN)c1ccc(Nc2nc(N)nc(N)n2)cc1	3.9	7.8	210							
c1cc2c[n+](c1)CCCCCCCCCCCCCc1ccc[n+](c1)CCCCCCCCCCCCCc1ccc[n+](c1)CCCCCCCCCCCCCc1ccc[n+](c1)CCCCCCCCCCCCC2	560	660	420	640	1100	190	14000	Active		Activity [6]: Active
